Tests used:
Format in all cases: functional
[1] = tested on: Staphylococcus aureus; assay: Antibacterial activity against community-acquired methicillin-resistant Staphylococcus aureus
Summary of the method: (§1)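 MIC by CLSI (formerly NCCLS) broth microdilution for aerobically growing bacteria.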

[2] = tested on: Staphylococcus; assay: Antibacterial activity against coagulase-negative staphylococci; summary of the method: as §1
[3] = tested on: Staphylococcus aureus; assay: Antibacterial activity against methicillin-susceptible Staphylococcus aureus; summary of the method: as §1
[4] = tested on: Enterococcus faecium; assay: Antibacterial activity against linezolid-susceptible Enterococcus faecium; summary of the method: as §1
[5] = tested on: Streptococcus pneumoniae; assay: Antibacterial activity against Streptococcus pneumoniae; summary of the method: as §1
[6] = tested on: Staphylococcus aureus; assay: Antibacterial activity against Staphylococcus aureus; summary of the method: as §1
[7] = tested on: Staphylococcus aureus; assay: Antibacterial activity against methicillin-resistant Staphylococcus aureus; summary of the method: as §1
[8] = tested on: Streptococcus pyogenes; assay: Antibacterial activity against macrolide-resistant Streptococcus pyogenes; summary of the method: as §1
[9] = tested on: Staphylococcus aureus; assay: Antibacterial activity against vancomycin-intermediate methicillin-resistant Staphylococcus aureus; summary of the method: as §1
[10] = tested on: Streptococcus pneumoniae; assay: Antibacterial activity against penicillin-resistant Streptococcus pneumoniae; summary of the method: as §1
[11] = tested on: Staphylococcus; assay: Antibacterial activity against methicillin-resistant coagulase-negative staphylococci; summary of the method: as §1
[12] = tested on: Streptococcus pneumoniae; assay: Antibacterial activity against macrolide-resistant Streptococcus pneumoniae; summary of the method: as §1
[13] = tested on: Enterococcus faecalis; assay: Antibacterial activity against linezolid-susceptible Enterococcus faecalis; summary of the method: as §1
[14] = tested on: Streptococcus pneumoniae; assay: Antibacterial activity against fluoroquinolone-resistant Streptococcus pneumoniae; summary of the method: as §1
[15] = tested on: Legionella pneumophila; assay: Antibacterial activity against Legionella pneumophila
Summary of the method: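 L. pneumophila broth microdilution. Inoculum suspended in buffered yeast extract broth and added to wells holding serial antibiotic dilutions. Incubated aerobically at 34°C to 36°C for 48 h. MIC taken as the lowest concentration inhibiting visible growth.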

[16] = tested on: Staphylococcus; assay: Antibacterial activity against methicillin-susceptible coagulase-negative staphylococci; summary of the method: as §1
[17] = tested on: Moraxella catarrhalis; assay: Antibacterial activity against Moraxella catarrhalis
Summary of the method: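 MIC determined by the CLSI (formerly NCCLS) broth microdilution procedure for aerobically growing bacteria.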

[18] = tested on: Mycoplasmoides pneumoniae; assay: Antibacterial activity against Mycoplasma pneumoniae
Summary of the method: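 Microbroth MIC following Waites et al. Isolates were titred in SP4 glucose broth by serial 10-fold dilution to count color changing units. Drug was serially diluted in antibiotic-free SP4 glucose broth and inoculated at 104 CCU/ml, then incubated at 35°C until control wells changed color. The MIC was the lowest concentration preventing color change.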

[19] = tested on: Staphylococcus aureus; assay: Antibacterial activity against methicillin-resistant Staphylococcus aureus OC 2878 by time kill experiments
Summary of the method: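 Time-kill by CLSI methodology with drug at four times the MIC against MRSA OC 2878, alongside a drug-free control culture. Viable counts were followed over time.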

[20] = tested on: Enterococcus faecalis; assay: Antibacterial activity against Enterococcus faecalis ATCC 51922 by time kill experiments
Summary of the method: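 Time-kill curves run per CLSI methodology, with drug at four times the MIC measured for the isolate. Growth in drug-containing medium was followed alongside a drug-free control medium over time.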

CC(=O)NC[C@H]1CN(c2ccc(N3CCOCC3)c(F)c2)C(=O)O1 [LINEZOLID]
1 µg/mL: MIC50 [5] | MIC90 [5] | MIC50 [8] | MIC50 [9] | MIC50 [10] | MIC90 [10] | MIC50 [12] | MIC90 [12] | MIC90 [14] | MIC50 [16]
4 µg/mL: MIC50 [1] | MIC90 [1] | MIC90 [3] | MIC90 [4] | MIC50 [6] | MIC90 [6] | MIC50 [7] | MIC90 [7] | MIC90 [9] | MIC50 [15]
> 64 µg/mL: MIC50 [18] | MIC90 [18]
8 µg/mL: MIC50 [17] | MIC90 [17]
16 µg/mL: MIC90 [15]
0.5 µg/mL: MIC50 [14]
2 µg/mL: MIC50 [2] | MIC90 [2] | MIC50 [3] | MIC50 [4] | MIC90 [8] | MIC50 [11] | MIC90 [11] | MIC50 [13] | MIC90 [13] | MIC90 [16]

CC(=O)NC[C@H]1CN(c2ccc(N3Cc4cn(C)nc4C3)c(F)c2)C(=O)O1
4 µg/mL: MIC50 [15] | MIC90 [17]
8 µg/mL: MIC90 [15]
0.5 µg/mL: MIC50 [2] | MIC50 [5] | MIC90 [5] | MIC50 [8] | MIC90 [8] | MIC50 [9] | MIC50 [10] | MIC90 [10] | MIC50 [11] | MIC50 [12] | MIC90 [12] | MIC50 [13] | MIC50 [14] | MIC90 [14] | MIC50 [16] | MIC90 [16]
2 µg/mL: MIC90 [1] | MIC90 [3] | MIC90 [6] | MIC90 [7] | MIC90 [9] | MIC50 [17]
32 µg/mL: MIC90 [18]
16 µg/mL: MIC50 [18]
1 µg/mL: MIC [19] | MIC [20] | MIC50 [1] | MIC90 [2] | MIC50 [3] | MIC50 [4] | MIC90 [4] | MIC50 [6] | MIC50 [7] | MIC90 [11] | MIC90 [13]

CC[C@H]1OC(=O)[C@H](C)[C@@H](O[C@H]2C[C@@](C)(OC)[C@@H](O)[C@H](C)O2)[C@H](C)[C@@H](O[C@@H]2O[C@H](C)C[C@H](N(C)C)[C@H]2O)[C@](C)(O)C[C@@H](C)C(=O)[C@H](C)[C@@H](O)[C@]1(C)O [ERYTHROMYCIN]
8 µg/mL: MIC50 [8]
4 µg/mL: MIC50 [12]
0.25 µg/mL: MIC50 [17] | MIC90 [17]
> 16 µg/mL: MIC90 [8] | MIC90 [12]

CC1(C)S[C@@H]2[C@H](NC(=O)Cc3ccccc3)C(=O)N2[C@H]1C(=O)O [PENICILLIN G]
4 µg/mL: MIC90 [10]
2 µg/mL: MIC50 [10]

C[C@H]1COc2c(N3CCN(C)CC3)c(F)cc3c(=O)c(C(=O)O)cn1c23.C[C@H]1COc2c(N3CCN(C)CC3)c(F)cc3c(=O)c(C(=O)O)cn1c23.O [LEVOFLOXACIN]
1 µg/mL: MIC90 [18]
16 µg/mL: MIC50 [14]
0.5 µg/mL: MIC90 [15] | MIC50 [18]
0.12 µg/mL: MIC50 [15]
> 16 µg/mL: MIC90 [14]

Cc1onc(-c2ccccc2)c1C(=O)N[C@@H]1C(=O)N2[C@@H]1SC(C)(C)[C@@H]2C(=O)O [OXACILLIN]
0.25 µg/mL: MIC90 [16]
0.12 µg/mL: MIC50 [16]
> 16 µg/mL: MIC50 [2] | MIC90 [2] | MIC50 [11] | MIC90 [11]
32 µg/mL: MIC50 [1] | MIC90 [1]
> 32 µg/mL: MIC50 [7] | MIC90 [7] | MIC50 [9] | MIC90 [9]

CN[C@H](CC(C)C)C(=O)N[C@H]1C(=O)N[C@@H](CC(N)=O)C(=O)N[C@H]2C(=O)N[C@H]3C(=O)N[C@H](C(=O)N[C@H](C(=O)O)c4cc(O)cc(O)c4-c4cc3ccc4O)[C@H](O)c3ccc(c(Cl)c3)Oc3cc2cc(c3O[C@@H]2O[C@H](CO)[C@@H](O)[C@H](O)[C@H]2O[C@H]2C[C@](C)(N)[C@H](O)[C@H](C)O2)Oc2ccc(cc2Cl)[C@H]1O [VANCOMYCIN]
8 µg/mL: MIC90 [9]
1 µg/mL: MIC50 [1] | MIC90 [1] | MIC50 [3] | MIC50 [6] | MIC50 [7]
2 µg/mL: MIC50 [2] | MIC90 [3] | MIC50 [11] | MIC50 [16]
4 µg/mL: MIC90 [2] | MIC90 [6] | MIC90 [7] | MIC50 [9] | MIC90 [11] | MIC50 [13] | MIC90 [16]
> 16 µg/mL: MIC50 [4] | MIC90 [4] | MIC90 [13]
